According to ChEMBL document CHEMBL4007409, “Design and Synthesis of Novel and Selective Phosphodiesterase 2 (PDE2a) Inhibitors for the Treatment of Memory Disorders” (J Med Chem, 2017):
≈ marks a conversion by molar mass, not a printed value.

Key:
[1] = Solubility of the compound; type: physicochemical
[2] = Intrinsic clearance in rat liver microsomes at 1 uM measured up to 30 mins in presence of NADPH by HPLC analysis; type: ADME, microsome; conditions: read-out: CLH
Method in brief: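 Compound at 1 µM final was incubated with human or rat liver microsomes (0.5 mg protein/mL) in Tris buffer at 37 °C, started with NADPH (2 mM). Samples were quenched in cold ACN with indomethacin internal standard at 0, 5, 15 and 30 min (RLM) or 0, 15, 30 and 60 min (HLM) and analysed by HPLC. CLint = first-order degradation rate constant / microsomal protein concentration.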

Cerebrospinal fluid = assay: Drug uptake in Sprague-Dawley rat cerebrospinal fluid at 1 mg/kg, po administered as single dose by LC-MS/MS analysis; type: ADME, organism-based; conditions: in vivo, read-out: Drug uptake
Method in brief: (§1)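 Male SD rats got a single 1 mg/kg oral dose in NMP:PEG400:water (5:35:65). Total brain, CSF and plasma levels were then measured.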

[3] = Oral bioavailability in Sprague-Dawley rat plasma at 1 mg/kg administered as single dose by LC-MS/MS analysis; type: ADME, organism-based
Method in brief: (§2)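 Non-fasted male SD rats (200-250 g, n=3) received a single oral 1 mg/kg dose in NMP:PEG400:water (5:35:65). Femoral-vein blood was sampled pre-dose and at 0.25–24 h. Plasma was extracted with acetonitrile plus internal standard and analysed by LC-MS/MS over a 0.5–2000 ng/mL calibration range.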

Brain = assay: Drug uptake in Sprague-Dawley rat brain at 1 mg/kg, po administered as single dose by LC-MS/MS analysis; type: ADME, organism-based; conditions: in vivo, read-out: Drug uptake; method in brief: as §1
[4] = AUC (infinity) in Sprague-Dawley rat plasma at 1 mg/kg, po administered as single dose by LC-MS/MS analysis; type: ADME, organism-based; set-up: dose 1 mg/kg, time infinity, route oral; method in brief: as §2
[5] = Elimination half life in Sprague-Dawley rat plasma at 1 mg/kg, iv administered as single dose by LC-MS/MS analysis; type: ADME, organism-based; conditions: read-out: beta t1/2 (converted)
Method in brief: (§3)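 Male SD rats (200-250 g), not fasted, n=3, given a single 1 mg/kg IV dose in NMP:PEG400:water (5:35:65) via jugular/femoral vein catheters. Blood was taken from pre-dose to 24 h (0.033–24 h). Plasma was protein-precipitated with acetonitrile containing internal standard and quantified by LC-MS/MS against 0.5–2000 ng/mL standards.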

Plasma = assay: Drug uptake in Sprague-Dawley rat plasma at 1 mg/kg, po administered as single dose by LC-MS/MS analysis; type: ADME, organism-based; conditions: read-out: Cp, in vivo; method in brief: as §1
Rattus norvegicus = assay: Clearance in Sprague-Dawley rat plasma at 1 mg/kg, iv administered as single dose by LC-MS/MS analysis relative to hepatic blood flow; type: ADME, organism-based; conditions: in vivo
[6] = Tmax in Sprague-Dawley rat plasma at 1 mg/kg, po administered as single dose by LC-MS/MS analysis; type: ADME, organism-based; method in brief: as §2
[7] = Cmax in Sprague-Dawley rat plasma at 1 mg/kg, po administered as single dose by LC-MS/MS analysis; type: ADME, organism-based; set-up: dose 1 mg/kg, route oral; method in brief: as §2
[8] = Volume of distribution at steady state in Sprague-Dawley rat plasma at 1 mg/kg, iv administered as single dose by LC-MS/MS analysis; type: ADME, organism-based; conditions: read-out: Vdss; method in brief: as §3
[9] = Clearance in Sprague-Dawley rat plasma at 1 mg/kg, iv administered as single dose by LC-MS/MS analysis; type: ADME, organism-based; method in brief: as §3
[10] = AUC (0 to infinity) in Sprague-Dawley rat plasma at 1 mg/kg, iv administered as single dose by LC-MS/MS analysis; type: ADME, organism-based; set-up: dose 1 mg/kg, time infinity, route intravenous; method in brief: as §3

solubility [1] [µg/mL] | microsomal CLint at 1 µM [2] [µL/min/mg] | SMILES | other results
49 (≈ 130 µM) | 67.9 | Cc1cc(N2CCCC(C(=O)Nc3ccc4c(c3)CCC4)C2)n2ncnc2n1 (centres undefined) | 
 | 52.2 | Cc1cc([C@@H]2CN(C(=O)c3cc(C)c(F)c(F)c3)CC(F)(F)C2)n2ncnc2n1 | 
47 (≈ 130 µM) | 76.2 | O=C(Nc1ccc2c(c1)CCC2)C1CCCN(c2ccnc3ncnn23)C1 (centres undefined) | 
 | 17.3 | Cc1cc([C@H]2CN(C(=O)c3ccc(F)c(Br)c3)CC(F)(F)C2)n2ncnc2n1 | 
35 (≈ 99 µM) | 33.5 | Cc1cc(C2CCCN(C(=O)c3ccc(F)c(C)c3)C2)n2ncnc2n1 (centres undefined) | 
36 (≈ 98.5 µM) | 30.2 | COc1ccc(C(=O)N2CCCC(c3cc(C)nc4ncnn34)C2)cc1C (centres undefined) | 
13 (≈ 33.6 µM) | 53.4 | Cc1cc(N2CCCC(C(=O)Nc3ccc4ccccc4c3)C2)n2ncnc2n1 (centres undefined) | 
 | 25.7 | Cc1cc([C@@H]2CN(C(=O)c3ccc(F)c(Br)c3)CC(F)(F)C2)n2ncnc2n1 | concentration (Cerebrospinal fluid): 15 nM; bioavailability [3]: 87%; concentration (Brain): 66 nM; AUC(0-inf) [4]: 442 ng·h/mL; half-life [5]: 60.6 min; concentration (Plasma): 204 nM; CL (Rattus norvegicus): 50%; Tmax [6]: 40.2 min; Cmax [7]: 201 ng/mL; Vd [8]: 0.98 L/kg; clearance [9]: 32.8 mL/min/kg; AUC(0-inf) [10]: 508 ng·h/mL
37 (≈ 99.6 µM) | 124 | Cc1cc([C@H]2CCCN(C(=O)c3ccc4ccccc4c3)C2)n2ncnc2n1 | 
 | 162 | Cc1cc([C@@H]2CN(C(=O)c3ccc(F)c(C4CC4)c3)CC(F)(F)C2)n2ncnc2n1 | 
29 (≈ 67.4 µM) | 94.1 | O=C(Nc1ccc2c(c1)CCC2)C1CCCN(c2cc(C(F)(F)F)nc3ncnn23)C1 (centres undefined) | 
36 (≈ 99.1 µM) | 21.7 | Cc1cc(C2CCCN(C(=O)c3ccc4c(c3)OCC4)C2)n2ncnc2n1 (centres undefined) | 
47 (≈ 126 µM) | 6.3 | Cc1cc(C2CCCN(C(=O)c3ccc4ncccc4c3)C2)n2ncnc2n1 (centres undefined) | 
47 (≈ 130 µM) | 83.9 | Cc1cc(C2CCCN(C(=O)c3ccc4c(c3)CCC4)C2)n2ncnc2n1 (centres undefined) | 
37 (≈ 99.6 µM) | 41.4 | Cc1cc([C@@H]2CCCN(C(=O)c3ccc4ccccc4c3)C2)n2ncnc2n1 | 
45 (≈ 112 µM) | 78.9 | COc1cc(Cl)ccc1NC(=O)C1CCCN(c2cc(C)nc3ncnn23)C1 (centres undefined) | 
37 (≈ 99.6 µM) | 85.6 | Cc1cc(C2CCCN(C(=O)c3ccc4ccccc4c3)C2)n2ncnc2n1 (racemic) | 
 | 67.7 | COc1ccc(C(=O)N2CC(c3cc(C)nc4ncnn34)CC(F)(F)C2)cc1C (racemic) | 
 | 78.8 | Cc1cc(C2CN(C(=O)c3ccc4ccccc4c3)CC(F)(F)C2)n2ncnc2n1 (racemic) | 
